p97 ATPase inh – blocks human p97 ATPase activity | P55072 | recombinant p97 ATPase, Kinase-Glo ATP luminescence, 3 h | inhibition, % at 8 µM | 220,000 compounds, 0.42% hits | AID 1481; in the data active = inhibition above about 15%
Tb hexokinase – blocks Trypanosoma brucei hexokinase 1 activity; recombinant TbHK1, G6PDH-coupled NADH A340; inhibition, % at 10 µM; 220,000 compounds, 0.11% hits;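 active = inhibition of 50% or more in the single-dose primary screen; inactive = inhibition below 50%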
Runt-SMMHC FRET – inhibitors of human RUNX1 Runt domain binding to CBFb-SMMHC. Q01196+Q13951. Cerulean-Runt/Venus-CBFb-SMMHC FRET ratio 530/480, 1 h. inhibition, % at 20 µM. 220,000 compounds, 0.74% hits;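 active = mean inhibition across duplicate retests at 20 µM reaching about 50%, limit read from the data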;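 note: inhibitors lower the FRET ratio by blocking Runt binding to CBFb-SMMHC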
Target sequence (Q01196 whole entry, looked up, the tested form may be a part): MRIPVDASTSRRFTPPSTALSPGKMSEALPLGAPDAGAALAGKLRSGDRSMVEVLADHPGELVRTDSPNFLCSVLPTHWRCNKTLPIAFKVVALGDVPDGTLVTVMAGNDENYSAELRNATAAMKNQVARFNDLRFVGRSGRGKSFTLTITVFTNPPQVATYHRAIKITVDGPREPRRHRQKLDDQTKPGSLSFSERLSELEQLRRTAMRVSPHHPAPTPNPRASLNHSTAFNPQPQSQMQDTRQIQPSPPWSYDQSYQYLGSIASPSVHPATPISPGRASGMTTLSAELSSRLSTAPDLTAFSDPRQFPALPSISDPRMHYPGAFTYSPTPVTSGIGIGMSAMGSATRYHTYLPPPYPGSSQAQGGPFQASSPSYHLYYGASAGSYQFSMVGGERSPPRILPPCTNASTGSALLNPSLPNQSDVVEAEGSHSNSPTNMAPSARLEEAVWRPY
Target sequence (Q13951 whole entry, looked up, the tested form may be a part): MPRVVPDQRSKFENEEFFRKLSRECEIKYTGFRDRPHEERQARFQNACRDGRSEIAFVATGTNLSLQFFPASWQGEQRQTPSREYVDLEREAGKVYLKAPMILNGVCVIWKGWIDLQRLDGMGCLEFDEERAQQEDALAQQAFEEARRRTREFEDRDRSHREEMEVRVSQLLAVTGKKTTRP
RanGTP-Impb inh – inhibitors of RanGTP-importin-beta interaction, primary screen, biochemical, FRET, CFP-Ran, YFP-importin-beta, homogeneous; cell-free CFP-Ran/YFP-importin-beta FRET ratio; inhibition, % (concentration not given with the values); 300,000 compounds, 1.1% hits; AID 2216;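 active = more than half of the replicate wells show a fall in the fluorescence ratio signal beyond about 16%, limit read from the data, passing the limit was not always enough; inconclusive = exactly half of the replicate wells pass the set limit; inactive = fewer than half of replicates pass the limit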
Hck Nef HTS – blocks Nef-activated human Hck kinase; 220,000 compounds, 0.68% hits; P08631; AID 463187; Recombinant Hck-YEEI plus Nef, Z-Lyte FRET kinase assay; inhibition, % at 20 µM;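 active = Hck-Nef kinase inhibition above about 50%, limit read from the data; inactive = inhibition below that limit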
Runt-CBFb FRET – blocks binding of human RUNX1 Runt domain to CBFb; 220,000 compounds, 0.46% hits; Cerulean-Runt/Venus-CBFb FRET ratio 530/480, 1 h; AID 1496; inhibition, % at 20 µM; Q01196+Q13951;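 active = inhibition over about 50% at 20 µM in the single-dose screen, limit read from the data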
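Schedule: protein complex preformed 1 h, compound exposure 1 h, room temperature, dark; test system: Cerulean-labeled Runt domain protein; amount: 100 nM per protein; buffer or medium: Tris 50 mM pH 7.5, KCl, K2SO4, 0.01% BSA; read-out: loss of energy transfer signal; detection: FRET fluorescence; controls: 5 µM unlabeled CBFb as full-inhibition high control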
A number is an active result; – = inactive; ? = inconclusive; · = no result given. The list is not random: actives were taken first. Their share in the collection is about 2.1%.

SMILES	p97 ATPase inh	Tb hexokinase	Runt-SMMHC FRET	RanGTP-Impb inh	Hck Nef HTS	Runt-CBFb FRET
CCCc1cc(NCCCCO)n2c(nc3ccccc32)c1C#N	–	–	54	43	97	–
O=[N+]([O-])c1cccc(N=Cc2sc3ccccc3c2O)c1	–	–	87	–	–	–
O=C(Nc1ccc2nc(-c3ccco3)c(-c3ccco3)nc2c1)N1CCCCCC1	–	–	–	80	–	–
COc1cc(C2NC(=O)NC(C)=C2C(=O)OCc2ccc(C)cc2)cc(OC)c1OC (configuration not stated)	·	·	·	29	·	·
O=C(NCc1cccnc1)c1ccc(NS(=O)(=O)c2ccc(F)cc2)cc1	·	·	·	–	·	·
COc1cc(NC(=O)CN2C(=O)CN(C)C2=O)c(C)cc1[N+](=O)[O-]	–	–	–	–	–	–
COc1ccc(-c2cc3nc4ccccc4n3c(N)c2C#N)cc1	–	–	–	–	68.2	–
Cc1ccc(O)c(NC(=O)c2cc(C)no2)c1	·	·	·	–	·	·
Cc1csc(SCCn2c(N3CCCC3)nc3c2c(=O)[nH]c(=O)n3C)n1	14.5	–	–	–	–	–
CN1CCN(C(=O)CCN2C(=O)/C(=C/c3ccc(F)cc3)SC2=S)CC1	·	·	·	–	·	·
CCCSc1nc(N)c2c3c(sc2n1)CN(C)CC3	–	–	–	–	–	–
Cn1cccc1/C=C(/C#N)C(N)=S	–	–	–	–	–	–
N#CC1(C#N)C(c2ccccc2)OC23CCCCC2C1(C#N)C(=N)O3 (configuration not stated)	–	–	–	42	–	–
CC(=O)N1c2ccccc2C2(O)N=C(C)SC12 (configuration not stated)	–	–	51.8	·	–	–
COc1cc(/C=N/NC(=O)c2sc3nc(C)cc(C)c3c2N)ccc1O	–	–	–	?	51	–
CCCn1cnc2cc(NCc3cccc(OC)c3)ccc21	–	–	–	24	–	–
COc1ccc(C(C(=O)NC2CCCC2)N(CCCO)C(=O)c2snc(C(N)=O)c2N)cc1 (configuration not stated)	·	·	·	–	·	·
CSc1nc(NCC(C)C)c2c3c(sc2n1)CN(C)CC3	–	–	–	17	–	–
CCCn1nc(NC(=O)c2cccs2)c2cc3cc(OC)ccc3nc21	–	–	63	106	–	63
CCOC(=O)C1=C(C)NC(=O)NC1c1cc(Br)c(O)c(OC)c1 (configuration not stated)	–	–	–	–	–	–
CC(=O)c1cnc2nc(SCc3cccc(C)c3)nn2c1C	·	·	·	–	·	·
Cc1cc(Oc2nc3ccccn3c(=O)c2/C=C(\C#N)C(=O)NC2CCS(=O)(=O)C2)ccc1Cl (configuration not stated)	·	·	·	59	·	·
CCCn1c2ccccc2c2cnn(CC(=O)NCCN(C)C)c(=O)c21	·	·	·	20	·	·
CC(C)S(=O)(=O)C1=NSC2=NC(=O)/C(=C\c3ccc(-c4ccccc4)o3)C(=N)N21	–	–	82	?	–	–
N#C/C(=C\c1cccs1)c1nc2ccccc2[nH]1	–	–	–	–	–	–
SMILES	p97 ATPase inh	Tb hexokinase	Runt-SMMHC FRET	RanGTP-Impb inh	Hck Nef HTS	Runt-CBFb FRET
CCC(=O)Oc1ccc2c(C)cc(=O)oc2c1C(=O)CC	–	–	–	–	154	–
O=C(c1cnn(C(=O)c2ccccc2)c1)c1ccccc1O	–	–	–	–	62	–
C#CCSc1nnc(-c2ccc([N+](=O)[O-])cc2)o1	–	–	–	–	–	–
Cc1ccc(NS(=O)(=O)c2ccc(-c3csc(C)n3)s2)c(C)c1	–	–	–	–	–	–
COc1cc2ccccc2nn1	–	–	81.7	64.8	–	–
CSCC(=O)NC1CCCc2c1cnn2-c1ccc(C)c(C)c1 (configuration not stated)	·	·	·	–	·	·
Cc1ccc(C(=O)NNc2cc(=O)n(C)c(=O)n2C)cc1C	–	–	–	28	–	–
CCN1CCN(c2nc3ccccc3nc2C(C#N)C(=O)OCc2ccccc2)CC1 (configuration not stated)	–	–	–	20.2	–	–
COc1ccc2c([N+](=O)[O-])c(Cl)[nH]c2c1	–	–	–	–	–	–
O=[N+]([O-])c1cccc(/C=C/c2nc(C=Nc3ccc4ccccc4c3)c(O)o2)c1	–	–	–	·	–	–
O=C(CCCCl)Oc1ccc2cc(-c3ccc4ccccc4n3)c(=O)oc2c1	–	–	85.5	101.6	–	–
COc1ccc2oc(=O)c(C(=O)OCc3ccccc3)cc2c1	·	·	·	19	·	·
CCCCNc1nc(N)ncc1[N+](=O)[O-]	14.6	–	–	–	–	–
CN1CCCc2cc3c(C(F)(F)F)cc(=O)oc3nc21	–	–	–	132	–	–
Cc1ccc(S(=O)(=O)c2c(N)n(CCCN(C)C)c3nc4ccccc4nc23)cc1	–	–	–	–	94.5	–
N#C/C(=C\c1ccc(-c2ccc(C(=O)O)cc2)o1)C(=O)NCC1CCCO1 (configuration not stated)	–	–	–	30	–	–
Cc1ccc(S(=O)(=O)NC(C(=O)Oc2ccc3c(C(F)(F)F)cc(=O)oc3c2)c2ccccc2)cc1 (configuration not stated)	–	–	59.3	36.4	–	–
CC(=O)N1CCc2c(sc(NC(=O)C3CC3)c2-c2nc3ccccc3s2)C1	–	–	–	24	–	–
CC(=O)Oc1ccc2cc(-c3ccccc3)c(=O)oc2c1	–	–	81.2	81.0	–	–
CCOC(=O)CC(NS(=O)(=O)c1ccc2[nH]c(=O)sc2c1)c1ccc(C)cc1 (configuration not stated)	·	·	·	–	·	·
COc1ccc(CNC(=O)c2c(N)n(CCCN3CCOCC3)c3nc4ccccc4nc23)cc1	–	–	81	97	–	–
CCn1c(=N)c(S(=O)(=O)c2ccc(C)cc2)cc2c(=O)n3ccccc3nc21	–	–	·	–	–	·
Cc1ccc(S(=O)(=O)NCCCN2CCOCC2)cc1C	–	–	–	–	–	–
CCCn1cnc2cc(NCc3ccccc3O)ccc21	·	·	·	–	·	·
O=C(N/N=C/c1cccc([N+](=O)[O-])c1)c1cc(-c2ccc3c4c(cccc24)CC3)n[nH]1	–	–	–	–	–	–
O=C(CC(=O)N/N=C/c1ccc(C(=O)O)cc1)NCCc1ccccc1	·	·	·	–	·	·
COc1ccc2oc(CS(=O)c3ccccc3)c(C(=O)O)c2c1 (configuration not stated)	·	·	·	–	·	·
